Tests used:
Format in all cases: functional, cell-based
HCT-116 = test: Antiproliferative activity against human HCT-116 cells assessed as inhibition of cell proliferation measured by MTT assay
Procedure, shortened: (§1)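 Tumour cell panel: HCT116 (colorectal carcinoma), PC3 (prostate adenocarcinoma), HL60 (acute promyelocytic leukaemia), SNB19 (astrocytoma). Antiproliferative effect reported as half-maximal inhibitory concentration (IC50, µM) for each line.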

PC-3 = test: Antiproliferative activity against human PC-3 cells assessed as inhibition of cell proliferation measured by MTT assay; procedure, shortened: as §1
SNB-19 = test: Antiproliferative activity against human SNB-19 cells assessed as inhibition of cell proliferation measured by MTT assay; procedure, shortened: as §1
HL-60 = test: Antiproliferative activity against human HL-60 cells assessed as inhibition of cell proliferation measured by MTT assay; procedure, shortened: as §1
HeLa = test: Cytotoxicity against human HeLa cells assessed as inhibition of cell viability
B16-F10 = test: Antiproliferative activity against mouse B16-F10 cells assessed as inhibition of cell proliferation
A549 = test: Antiproliferative activity against human A549 cells assessed as inhibition of cell proliferation

Row | IC50 (HCT-116) [µM] | IC50 (PC-3) [µM] | IC50 (HL-60) [µM] | IC50 (B16-F10) [µM] | IC50 (A549) [µM] | Compound | IC50 (SNB-19) [µM] | IC50 (HeLa) [µM]
1 | 120 | 142 | 66.5 | – | – | Nc1nc(-c2ccccc2)cc(-c2cnn(-c3ccccc3)n2)n1 | > 200 | –
2 | 95.3 | 58.2 | 68.2 | – | – | Nc1ccc(-c2cc(-c3cnn(-c4ccccc4)n3)nc(N)n2)cc1 | 106 | –
3 | 57 | 33.6 | 70.3 | – | – | Nc1nc(-c2ccccc2)cc(-c2cccs2)n1 | 85.1 | –
4 | 55.5 | 81.5 | 29.3 | – | – | Nc1nc(-c2ccccc2)cc(-c2ccc[nH]2)n1 | 174 | –
5 | – | – | – | – | – | Nc1nc(-c2ccccc2)cc(-c2cn(-c3ccccc3)nc2-c2ccc([N+](=O)[O-])cc2)n1 | – | 5.47
6 | 133 | > 200 | > 200 | – | – | Nc1nc(-c2ccc([N+](=O)[O-])cc2)cc(-c2cnn(-c3ccccc3)n2)n1 | 132 | –
7 | – | – | – | 16.2 | 16.3 | Cc1ccc(-c2cc(C(F)(F)F)nn2-c2ccc(S(N)(=O)=O)cc2)cc1 [CELECOXIB] | – | –
